Assays:
Mus musculus [1] = species on record: Mus musculus; test: Ability for prevention of GSH depletion was measured in mouse; type: functional
Outline: (§1)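 Glutamate-challenged HT22 cells; total intracellular GSH measured by enzymatic glutathione assay, i.e. formation of 5-thio-2-nitrobenzoic acid from GSH oxidation by 5,5'-dithiobis(2-nitrobenzoic acid).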

HT22 (Mus musculus) [2] = test: Neuroprotective effect was measured by its ability to protect mouse hippocampal neuronal HT-22 cell lines from oxidative stress caused by glutamate
Nitric oxide synthase 1 [3] = target: T1, Nitric oxide synthase 1 (Homo sapiens, UniProt P29475); test: In vitro inhibition concentration was evaluated on the effect of conversion by Nitric Oxide synthase of [3H]L-arginine into [3H]L-citrulline; Not active up to 100 uM
T1 sequence (P29475 whole entry): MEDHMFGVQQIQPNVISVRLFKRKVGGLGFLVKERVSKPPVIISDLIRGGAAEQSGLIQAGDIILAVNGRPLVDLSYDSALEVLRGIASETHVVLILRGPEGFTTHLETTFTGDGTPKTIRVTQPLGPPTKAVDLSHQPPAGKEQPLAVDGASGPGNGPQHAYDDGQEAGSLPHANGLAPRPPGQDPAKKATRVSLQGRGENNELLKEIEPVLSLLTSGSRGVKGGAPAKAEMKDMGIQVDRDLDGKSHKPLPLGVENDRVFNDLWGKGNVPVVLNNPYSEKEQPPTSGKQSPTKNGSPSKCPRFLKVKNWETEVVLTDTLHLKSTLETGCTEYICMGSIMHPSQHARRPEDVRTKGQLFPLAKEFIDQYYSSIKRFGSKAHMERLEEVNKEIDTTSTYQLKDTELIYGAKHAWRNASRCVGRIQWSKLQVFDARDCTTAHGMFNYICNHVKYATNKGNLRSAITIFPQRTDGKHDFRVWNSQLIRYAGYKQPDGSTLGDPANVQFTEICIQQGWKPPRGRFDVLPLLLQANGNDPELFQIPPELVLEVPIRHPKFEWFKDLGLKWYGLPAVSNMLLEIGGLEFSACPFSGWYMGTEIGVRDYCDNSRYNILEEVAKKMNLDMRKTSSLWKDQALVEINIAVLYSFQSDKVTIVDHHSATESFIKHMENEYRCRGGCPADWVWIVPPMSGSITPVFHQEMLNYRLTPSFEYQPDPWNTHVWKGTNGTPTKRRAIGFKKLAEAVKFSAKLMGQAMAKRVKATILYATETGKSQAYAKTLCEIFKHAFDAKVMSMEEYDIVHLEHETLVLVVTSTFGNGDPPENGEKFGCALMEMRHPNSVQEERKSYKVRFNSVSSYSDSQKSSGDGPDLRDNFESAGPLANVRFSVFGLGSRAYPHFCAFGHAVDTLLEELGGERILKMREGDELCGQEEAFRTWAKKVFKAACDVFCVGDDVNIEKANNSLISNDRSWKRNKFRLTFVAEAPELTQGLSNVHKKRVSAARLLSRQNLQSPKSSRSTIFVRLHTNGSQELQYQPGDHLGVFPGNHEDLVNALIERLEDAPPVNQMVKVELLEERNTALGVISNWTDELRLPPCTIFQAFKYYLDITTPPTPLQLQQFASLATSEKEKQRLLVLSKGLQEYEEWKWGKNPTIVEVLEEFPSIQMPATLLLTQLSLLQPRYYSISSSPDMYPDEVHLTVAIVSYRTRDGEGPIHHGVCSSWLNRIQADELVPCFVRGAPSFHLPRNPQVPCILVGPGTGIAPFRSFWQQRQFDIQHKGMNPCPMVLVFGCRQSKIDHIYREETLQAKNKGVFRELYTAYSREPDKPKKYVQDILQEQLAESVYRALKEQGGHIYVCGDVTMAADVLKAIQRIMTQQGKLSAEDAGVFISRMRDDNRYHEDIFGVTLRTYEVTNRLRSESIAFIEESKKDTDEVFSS

Mus musculus [4] = species on record: Mus musculus; test: Ability for prevention of GSH depletion was measured in mouse; Not active up to 100 uM; type: functional; outline: as §1
Nitric oxide synthase 1 [5] = target: T1, Nitric oxide synthase 1; test: In vitro inhibition concentration was evaluated on the effect of conversion by Nitric oxide synthase of [3H]L-arginine into [3H]L-citrulline
HT22 (Mus musculus) [6] = test: Neuroprotective effect was measured by its ability to protect mouse hippocampal neuronal HT-22 cell lines from oxidative stress caused by glutamate; Not active up to 100 uM
Nitric oxide synthase 1 [7] = target: T1, Nitric oxide synthase 1; test: In vitro inhibition concentration was evaluated on the effect of conversion by Nitric Oxide synthase of [3H]L-arginine into [3H]L-citrulline

SMILES	EC50 (Mus musculus [1]) [µM]	EC50 (HT22 (Mus musculus) [2]) [µM]	IC50 (Nitric oxide synthase 1 [3])	EC50 (Mus musculus [4])	IC50 (Nitric oxide synthase 1 [5]) [µM]	EC50 (HT22 (Mus musculus) [6])	IC50 (Nitric oxide synthase 1 [7]) [µM]
O=C(O)CCCCC1CCSS1 (stereo not drawn) [LIPOIC ACID, ALPHA]	122	19.6	Not Active				
N=C(Nc1ccccc1)c1cccs1				Not Active	4	Not Active	
NC(=Nc1ccc(CNC(=O)CCCCC2CCSS2)cc1)c1cccs1 (stereo unspecified)	64.8	6.3					2.3
N=C(Nc1ccc(NC(=O)CCCCC2CCSS2)cc1)c1cccs1 (stereo unspecified)	46.9	11.1					3.5
N=C(Nc1ccc(CCNC(=O)CC2CCSS2)cc1)c1cccs1 (stereo unspecified)	12.3	1.8					1.15
N=C(Nc1ccc(CCNC(=O)CCCCC2CCSS2)cc1)c1cccs1 (stereo unspecified)	37.1	11.7					1.04
NC(=Nc1ccc(NC(=O)CC2CCSS2)cc1)c1cccs1 (stereo unspecified)	11.9	9.6					4.4

From ChEMBL document CHEMBL1135120, “Novel lipoic acid analogues that inhibit nitric oxide synthase” (Bioorg Med Chem Lett, 2002)
